From ChEMBL document CHEMBL4610115, “Azidothymidine "Clicked" into 1,2,3-Triazoles: First Report on Carbonic Anhydrase-Telomerase Dual-Hybrid Inhibitors” (J Med Chem, 2020)
Calls of active or inactive are those of the source. No cut-off for these calls is given here.

Key:
[1] = molecular target: Telomerase reverse transcriptase (Homo sapiens) (UniProt O14746); experiment: Inhibition of telomerase in human PC3 cells at 20 uM incubated for 48 hrs by TRAP assay; assay type: cell-based; details: PC-3
Chain of Telomerase reverse transcriptase (Homo sapiens) (O14746 whole entry): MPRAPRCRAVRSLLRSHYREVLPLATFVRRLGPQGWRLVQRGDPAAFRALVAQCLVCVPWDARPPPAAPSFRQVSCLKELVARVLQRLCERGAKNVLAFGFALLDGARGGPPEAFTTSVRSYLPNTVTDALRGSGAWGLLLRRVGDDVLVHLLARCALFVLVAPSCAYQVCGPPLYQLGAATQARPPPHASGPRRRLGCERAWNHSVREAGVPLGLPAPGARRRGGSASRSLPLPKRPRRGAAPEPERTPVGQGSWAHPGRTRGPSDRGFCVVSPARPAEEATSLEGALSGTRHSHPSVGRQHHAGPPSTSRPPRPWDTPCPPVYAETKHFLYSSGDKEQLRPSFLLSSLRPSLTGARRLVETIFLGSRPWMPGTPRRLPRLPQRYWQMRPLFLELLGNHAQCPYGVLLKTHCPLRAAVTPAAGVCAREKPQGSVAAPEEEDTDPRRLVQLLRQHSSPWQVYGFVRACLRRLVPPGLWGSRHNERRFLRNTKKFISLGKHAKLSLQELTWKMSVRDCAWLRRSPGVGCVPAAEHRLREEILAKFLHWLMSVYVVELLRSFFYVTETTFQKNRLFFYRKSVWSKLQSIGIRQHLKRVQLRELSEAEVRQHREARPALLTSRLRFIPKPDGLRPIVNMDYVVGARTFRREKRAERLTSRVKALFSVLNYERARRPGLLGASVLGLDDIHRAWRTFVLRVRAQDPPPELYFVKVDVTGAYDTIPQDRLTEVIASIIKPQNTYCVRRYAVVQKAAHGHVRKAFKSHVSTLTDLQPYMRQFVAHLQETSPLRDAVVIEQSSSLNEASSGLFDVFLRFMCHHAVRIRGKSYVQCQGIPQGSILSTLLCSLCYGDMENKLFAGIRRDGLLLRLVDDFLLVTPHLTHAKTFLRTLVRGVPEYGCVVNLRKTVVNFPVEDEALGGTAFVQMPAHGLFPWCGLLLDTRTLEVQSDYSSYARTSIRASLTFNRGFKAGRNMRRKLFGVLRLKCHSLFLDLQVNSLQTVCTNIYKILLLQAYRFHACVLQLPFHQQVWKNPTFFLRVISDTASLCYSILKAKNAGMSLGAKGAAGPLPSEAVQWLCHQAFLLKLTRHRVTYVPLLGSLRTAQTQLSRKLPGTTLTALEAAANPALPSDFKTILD
Outline: (§1)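 Mycoplasma-tested PC3 or HT-29 cells in RPMI-1640/10% FBS were exposed to a final 20 μM for 48 h. Cells were lysed in CHAPS/glycerol Tris buffer (pH 7.5), and 5 μg extract protein was used for TS-primer elongation (30 min, 37 °C) followed by CX-primer/Taq PCR for 30 cycles. Products were run on 12% nondenaturing PAGE with SYBR Green I densitometry. Quadruplicate; mean ± SEM; t-test.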

HT-29 = experiment: Effect on telomerase mRNA expression in human HT-29 cells at 20 uM incubated for 48 hrs by real-time RT-PCR analysis; assay type: ADME, cell-based; details: ht-29, 48 h
Outline: (§2)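 PC3 and HT-29 cells were grown in RPMI-1640 with 10% FBS at 37 °C under 5% CO2, after mycoplasma testing. Cells were exposed to a final 20 μM for 48 h. hTERT mRNA was measured and normalized to 18S RNA, with standard curves from serial cDNA dilutions (1:40–1:320). Runs were done in quadruplicate; results are mean ± SEM, compared by Student's t-test.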

[2] = molecular target: Telomerase reverse transcriptase (Homo sapiens) (UniProt O14746); experiment: Inhibition of telomerase in human HT-29 cells at 20 uM incubated for 48 hrs by TRAP assay; assay type: cell-based; outline: as §1
PC-3 = experiment: Effect on telomerase mRNA expression in human PC3 cells at 20 uM incubated for 48 hrs by real-time RT-PCR analysis; assay type: ADME, cell-based; details: pc-3, 48 h; outline: as §2
Carbonic anhydrase 9 = Carbonic anhydrase 9 (Homo sapiens, UniProt Q16790); experiment: Inhibition of human CA9 pre-incubated for 15 mins by stopped flow CO2 hydrase assay

| Structure (SMILES) | inhibition [1] | Activity (HT-29) | inhibition [2] | Activity (PC-3) | Ki (Carbonic anhydrase 9) [nM] |
| --- | --- | --- | --- | --- | --- |
| Cc1cn([C@H]2C[C@H](n3cc(CNC(=O)c4ccc(S(N)(=O)=O)cc4)nn3)[C@@H](CO)O2)c(=O)[nH]c1=O | inactive | Non-Toxic | inactive | Non-Toxic |  |
| Cc1cn([C@H]2C[C@H](n3cc(COC(=O)c4ccc(Cl)c(S(N)(=O)=O)c4)nn3)[C@@H](CO)O2)c(=O)[nH]c1=O |  |  |  |  | 240 |
| Cc1cn([C@H]2C[C@H](n3cc(C[Se]c4ccc(NC(=S)Nc5cccc(S(N)(=O)=O)c5)cc4)nn3)[C@@H](CO)O2)c(=O)[nH]c1=O | Active | Non-Toxic | Active | Non-Toxic |  |
| Cc1cn([C@H]2C[C@H](n3cc(COc4ccc(S(N)(=O)=O)cc4)nn3)[C@@H](CO)O2)c(=O)[nH]c1=O | Active | Non-Toxic | Active | Non-Toxic |  |
| Cc1cn([C@H]2C[C@H](n3cc(COC(=O)c4ccc(S(N)(=O)=O)cc4)nn3)[C@@H](CO)O2)c(=O)[nH]c1=O | inactive | Non-Toxic | inactive | Non-Toxic |  |
